Hit rate of the full screen: of about 200,000 compounds, fewer than 10 were called active.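 Rule for the calls: active = activation factor at least 2 at 20 µM; inactive = the rest.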 A selection follows.
target: Alkaline phosphatase, tissue-nonspecific isozyme (Homo sapiens) (UniProt P05186); experiment: TNAP activators at high phosphate acceptor level, primary screen, biochemical, luminescence, uHTS (AID 1136); details: purified TNAP, CDP-star luminescence, 1 M DEA, 30 min; at 20 µM; hits give high values; 0 = EDTA background, 1 = DMSO-only activity
In short: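 Control set: EDTA negative control, DMSO positive control / Assay system: human TNAP / Quantity: TNAP 1/800 final / Evaluation: TNAP activation factor scaled between EDTA and DMSO control wells / Measured by: luminescent substrate turnover signal / Compound dosing: one dose, 20 µM / Times: 30 min enzyme reaction at room temperature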

Sequence of Alkaline phosphatase, tissue-nonspecific isozyme (Homo sapiens) (P05186 whole entry, looked up): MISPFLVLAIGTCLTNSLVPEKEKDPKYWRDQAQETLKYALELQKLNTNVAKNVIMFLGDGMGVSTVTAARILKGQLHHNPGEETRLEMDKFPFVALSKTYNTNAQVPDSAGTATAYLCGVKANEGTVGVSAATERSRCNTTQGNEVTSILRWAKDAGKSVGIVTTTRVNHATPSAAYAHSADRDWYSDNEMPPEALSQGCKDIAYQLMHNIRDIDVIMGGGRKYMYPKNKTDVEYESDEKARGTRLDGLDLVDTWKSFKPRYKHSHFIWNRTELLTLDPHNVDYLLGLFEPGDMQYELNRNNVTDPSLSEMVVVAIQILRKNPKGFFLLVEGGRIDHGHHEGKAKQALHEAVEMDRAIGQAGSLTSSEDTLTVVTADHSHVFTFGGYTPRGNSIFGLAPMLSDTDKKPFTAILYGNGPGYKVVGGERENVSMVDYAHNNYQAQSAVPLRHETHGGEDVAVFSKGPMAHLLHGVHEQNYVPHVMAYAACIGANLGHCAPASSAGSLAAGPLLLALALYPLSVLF

Activation factor, inactive:
O=C(Cc1c(F)cccc1Cl)Nc1ccc(-n2cnnn2)cc1 1
Cc1cc(N2CCOCC2)nc(-c2ccc(Br)cc2)n1 1
CCN(CC)c1ccc(C(=O)N/N=C(\C)c2cccc(OC)c2)cc1 1
Cc1[nH]c2ccccc2c1/C=C(/C#N)C(=O)NC(C)C 1
COC(=O)c1cc(NC(=O)Cc2ccccc2[N+](=O)[O-])ccc1Cl 1
O=C(NCc1cccnc1)c1cccc(-c2cc3ccccc3oc2=O)c1 1.1
O=C(C1=C[C@H](c2coc3ccccc3c2=O)C[C@H](OCc2ccc(CO)cc2)O1)N1CCN(Cc2ccccc2)CC1 1
CC(C)(C)NCc1cc(Br)ccc1OC1CCCC1 1
Cc1ccc(CN2CCC(N3CCC(C(=O)NCC4CCCO4)CC3)CC2)o1 (configuration not stated) 1
CCOC(=O)c1sc(/N=C/C2=C(O)CC(C)(C)CC2=O)c(C(=O)OCC)c1C 1
CCN(CC)C(=O)Oc1ccc(OC(=O)N(CC)CC)cc1 1.1
CN1CCN(/N=C/c2ccc(C#N)cc2)CC1 1
CC1=C(C)CC(C(=O)NC(C)CCc2ccccc2)C(C(=O)O)C1 (configuration not stated) 1
Cc1cc(SCC(=O)NCCN2C(=O)CSC2=O)nc2ccccc12 1
Cc1ccc(-n2cnc3ncnc(-c4ccccc4)c32)cc1 1.1
Cc1ccc(NC(=S)N(CCN2CCCCC2)Cc2ccco2)cc1C 1
CCOc1ccc(C(=O)NCCCN2CCCC2=O)cc1 1
Cc1ccc(NS(=O)(=O)c2ccc(C)c(NC(=O)COc3ccc4ccccc4c3)c2)c(C)c1 1
Cc1ccc(O)c(-c2cc(C(=O)Nc3c(C)n(C)n(-c4ccccc4)c3=O)[nH]n2)c1 1
COc1ccc(NS(=O)(=O)c2cc(NC(=O)/C=C/c3cc(OC)c(OC)c(OC)c3)ccc2N2CCCCC2)cc1 1
COc1ccc([N+](=O)[O-])cc1NC(=O)C(C)OC(=O)C1c2ccccc2Oc2ccccc21 (configuration not stated) 1
CCn1c2ccccc2c2cc(NC(=O)COC(=O)c3cc(S(=O)(=O)N4CCCCC4)ccc3Cl)ccc21 1
Cn1c2c(c(=O)n(C)c1=O)C(c1cccc([N+](=O)[O-])c1)Nc1ccccc1O2 (configuration not stated) 1
CCCc1nc2c([nH]1)C(c1cccnc1)C(C#N)=C(N)O2 (configuration not stated) 1
Clc1ccc(-n2nnnc2-c2cnc(-c3ccccn3)nc2-c2cccs2)cc1 1
O=[N+]([O-])c1cc(S(=O)(=O)CCCN2CCOCC2)ccc1F 1
CN(C)/C=C(/C(=O)c1ccccc1)S(=O)(=O)c1ccc(Cl)cc1 1
CNC(=S)Nc1ccc([N+](=O)[O-])cc1 1
COc1ccc(C(=O)C[n+]2ccc(C)cc2)cc1 1.1
Cc1c(NC(=S)NC(=O)CCc2ccccc2)c(=O)n(-c2ccccc2)n1C 1.1
COc1ccc(Cl)cc1C(=O)NNC(=S)NC(=O)/C=C/c1ccco1 1.1
CCC1S/C(=N/N=C/c2ccco2)NC1=O (configuration not stated) 1
O=C(CS(=O)(=O)c1ccccc1)Nc1ccc(S(=O)(=O)Nc2ccccn2)cc1 1
O=C(CN1CCN(c2ccc(O)cc2)CC1)NC1CCCc2ccccc21 (configuration not stated) 1
O=C(NNC(=S)NCc1ccco1)C(c1ccccc1)c1ccccc1 1
Cc1ccc(NC(=O)c2csc3c2CCCC3)cc1 1
O=C1C2C3C=CC(C3)C2C(=O)N1c1ccc(-c2nc3ccccc3c(=O)o2)cc1 (configuration not stated) 1
O=C(CC12CC3CC(CC(C3)C1)C2)NCc1ccco1 1
Cc1ccc(CN(Cc2cccnc2)C(=S)Nc2cc(Cl)ccc2C)cc1 1.1
COc1ccc(C(=O)Nc2c(Cl)cc(Cl)cc2C(=O)N2CCC(C)CC2)cc1 1
C=CCc1ccc(OCC(O)CN2CCN(Cc3ccccc3)CC2)c(OC)c1 (configuration not stated) 1
CCNc1nc(-c2cc3ccccc3o2)cs1 1.1
CC(=O)c1ccc(NC(=O)c2ccc3c(Cl)c4c(nc3c2)CCCC4)cc1 1
N#Cc1cnn2cc(CCN3CCOCC3)c(-c3ccc(F)cc3)nc12 1
CC(Sc1nncn1C)C(=O)Nc1cc(C(F)(F)F)ccc1N1CCOCC1 (configuration not stated) 1
CN1CCN(CC(=O)Nc2cccc([N+](=O)[O-])c2)CC1 1
COc1ccccc1CN(C)C(=O)C1(c2ccc(Cl)cc2)CC1 1
O=C(/C=C/c1ccc([N+](=O)[O-])cc1)NCCSCc1ccco1 1
CC(NC(=O)c1cccc2ccccc12)c1ccc2c(c1)CCCC2 (configuration not stated) 1
COc1ccc(N2C(=O)CC(Nc3ccc(F)cc3)C2=O)c([N+](=O)[O-])c1 (configuration not stated) 1
O=C(NCc1nnc(SCC(=O)N2CCCc3ccccc32)o1)c1ccccc1F 1
C=CCC1(CC=C)CCCN1C(=O)CC1C(=O)NCCN1Cc1ccccc1OC (configuration not stated) 1
CCCCN(CC)C(=S)Nc1ccc2nc3n(c(=O)c2c1)CCCCC3 1
CCOc1ccc(C(C)=O)cc1CSc1nnc(-c2ccncc2)n1CCOC 1
O=C(CN1C2=NCCN2c2ccccc21)c1cccs1 1.1
COC(=O)CCSc1cc([N+](=O)[O-])cc2c1c(C1OCCS1)nn2-c1ccccc1 (configuration not stated) 1
C=C(C)C1CC=C(C)/C(=N/NC(=O)CCCNc2cccc(C)c2)C1 (configuration not stated) 1
Cc1ccnc(NC(=O)c2ccco2)n1 1
COc1ccc(/C(C)=N/NC(=O)CCC(=O)Nc2ccc(Cl)cc2Cl)c(OC)c1 0.9
N#CCOc1ccc(C2=NO[C@@H]3[C@@H]4C[C@@H]([C@H]5C(=O)N(c6ccc7c(c6)OCO7)C(=O)[C@@H]45)[C@H]23)cc1 1
Oc1cccc(C2c3[nH]c4ccccc4c3CCN2Cc2cnn(-c3ccccc3)c2)c1 (configuration not stated) 1
[O-][n+]1c2c(nn1-c1ccc(Cl)c(Cl)c1)-c1nonc1CC2 1

Source: PubChem BioAssay AID1136 (Sanford-Burnham Center for Chemical Genomics, 2008)
